Data from publication PMC6634314 (Cell chemical biology, 2019).

Assays:
[1] = test system: MAP2K1; assay: MIB washout assay; type: binding, Human; details: H23 cells, 1 μM 4h, MIB pulldown ratio SM1-71/SM1-71-R
[2] = test system: PIK3C3; assay: MIB washout assay; type: binding, Human; details: H23 cells, 1 μM 4h, MIB pulldown ratio SM1-71/SM1-71-R
[3] = test system: DDR1; assay: MIB washout assay; type: binding, Human; details: H23 cells, 1 μM 4h, MIB pulldown ratio SM1-71/SM1-71-R
[4] = test system: CSNK1E; assay: MIB washout assay; type: binding, Human; details: H23 cells, 1 μM 4h, MIB pulldown ratio SM1-71/SM1-71-R
[5] = test system: IGF1R; assay: MIB washout assay; type: binding, Human; details: H23 cells, 1 μM 4h, MIB pulldown ratio SM1-71/SM1-71-R
[6] = test system: CDK17; assay: MIB washout assay; type: binding, Human; details: H23 cells, 1 μM 4h, MIB pulldown ratio SM1-71/SM1-71-R
[7] = test system: PRKD3; assay: MIB washout assay; type: binding, Human; details: H23 cells, 1 μM 4h, MIB pulldown ratio SM1-71/SM1-71-R
[8] = test system: MAP3K11; assay: MIB washout assay; type: binding, Human; details: H23 cells, 1 μM 4h, MIB pulldown ratio SM1-71/SM1-71-R
[9] = test system: HCK; assay: MIB washout assay; type: binding, Human; details: H23 cells, 1 μM 4h, MIB pulldown ratio SM1-71/SM1-71-R
[10] = test system: TGFBR1; assay: MIB washout assay; type: binding, Human; details: H23 cells, 1 μM 4h, MIB pulldown ratio SM1-71/SM1-71-R
[11] = test system: ACVR1B; assay: MIB washout assay; type: binding, Human; details: H23 cells, 1 μM 4h, MIB pulldown ratio SM1-71/SM1-71-R
[12] = test system: FYN; assay: MIB washout assay; type: binding, Human; details: H23 cells, 1 μM 4h, MIB pulldown ratio SM1-71/SM1-71-R
[13] = test system: PAK4; assay: MIB washout assay; type: binding, Human; details: H23 cells, 1 μM 4h, MIB pulldown ratio SM1-71/SM1-71-R
[14] = molecular target: T1, AURKA (Homo sapiens, UniProt O14965); assay: MIB washout assay; type: binding
T1 sequence (O14965 1-403): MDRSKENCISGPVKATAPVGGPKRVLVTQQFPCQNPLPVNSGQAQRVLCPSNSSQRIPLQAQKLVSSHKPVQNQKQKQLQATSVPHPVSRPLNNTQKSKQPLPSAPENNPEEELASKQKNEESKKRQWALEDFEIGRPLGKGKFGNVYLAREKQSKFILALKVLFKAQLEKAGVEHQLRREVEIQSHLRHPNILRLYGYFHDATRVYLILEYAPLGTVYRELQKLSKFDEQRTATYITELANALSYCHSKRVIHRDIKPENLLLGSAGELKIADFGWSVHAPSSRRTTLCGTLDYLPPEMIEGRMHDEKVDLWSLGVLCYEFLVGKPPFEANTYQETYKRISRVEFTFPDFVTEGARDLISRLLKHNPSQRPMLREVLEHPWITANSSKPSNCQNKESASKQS

[15] = test system: TEC; assay: MIB washout assay; type: binding, Human
[16] = test system: ACVR1; assay: MIB washout assay; type: binding, Human
[17] = molecular target: MAP2K7 (Homo sapiens, UniProt O14733); assay: mass shift assay; type: binding; details: incubated 4 and 24h
Method in brief: (§1)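 Kinase protein at 0.12 mM in 10 mM HEPES pH 7.5, 500 mM NaCl, incubated with 0.2 mM test compound at 4°C for 4 h and 24 h. Samples were diluted in 0.1% formic acid and desalted on a C3 pre-column. ESI-TOF was run in positive mode at 120 V, and intact mass was obtained by deconvolution to detect the adduct.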

[18] = molecular target: MAP2K2 (Homo sapiens, UniProt P36507); assay: mass shift assay; type: binding; details: incubated 4 and 24h
Method in brief: as §1

[19] = molecular target: MAP2K6 (Homo sapiens, UniProt P52564); assay: mass shift assay; type: binding; details: incubated 4 and 24h
Method in brief: as §1

[20] = molecular target: YES1 (Homo sapiens, UniProt P07947); assay: MIB dose-dependent kinase inhibition assay; type: binding; details: read-out: IC50 in the MIB assay, H23 cell lysate, overnight 4°C
[21] = molecular target: AAK1 (Homo sapiens, UniProt Q2M2I8); assay: MIB dose-dependent kinase inhibition assay; type: binding; details: read-out: IC50 in the MIB assay, H23 cell lysate, overnight 4°C
[22] = molecular target: MAP2K1/2; assay: MIB dose-dependent kinase inhibition assay; type: binding, Human; details: read-out: IC50 in the MIB assay, H23 cell lysate, overnight 4°C
[23] = test system: CDK13; details: H23 cells, 1 μM 4h, MIB pulldown ratio SM1-71/SM1-71-R
[24] = H23 cells, 1 μM 4h, 0h post-washout, MIB pulldown ratio SM1-71/SM1-71-R
[25] = H23 cells, 1 μM 4h, 6h post-washout, MIB pulldown ratio SM1-71/SM1-71-R

YES1, sequence (P07947 whole entry): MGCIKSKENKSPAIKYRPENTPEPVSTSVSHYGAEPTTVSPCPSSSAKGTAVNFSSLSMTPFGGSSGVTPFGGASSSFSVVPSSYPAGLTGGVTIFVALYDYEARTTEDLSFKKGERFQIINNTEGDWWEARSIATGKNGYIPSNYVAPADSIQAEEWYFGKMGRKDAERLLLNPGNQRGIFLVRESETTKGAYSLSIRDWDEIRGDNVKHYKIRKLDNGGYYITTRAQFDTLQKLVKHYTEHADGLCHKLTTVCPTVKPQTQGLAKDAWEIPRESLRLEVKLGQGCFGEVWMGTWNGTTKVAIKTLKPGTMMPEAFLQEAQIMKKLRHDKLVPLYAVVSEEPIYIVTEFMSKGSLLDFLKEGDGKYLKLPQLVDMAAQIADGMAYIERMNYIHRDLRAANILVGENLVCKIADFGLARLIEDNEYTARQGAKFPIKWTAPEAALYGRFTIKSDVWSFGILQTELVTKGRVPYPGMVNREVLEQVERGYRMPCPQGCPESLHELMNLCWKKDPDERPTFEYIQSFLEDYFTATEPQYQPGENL
MAP2K6, sequence (P52564 whole entry, species assumed): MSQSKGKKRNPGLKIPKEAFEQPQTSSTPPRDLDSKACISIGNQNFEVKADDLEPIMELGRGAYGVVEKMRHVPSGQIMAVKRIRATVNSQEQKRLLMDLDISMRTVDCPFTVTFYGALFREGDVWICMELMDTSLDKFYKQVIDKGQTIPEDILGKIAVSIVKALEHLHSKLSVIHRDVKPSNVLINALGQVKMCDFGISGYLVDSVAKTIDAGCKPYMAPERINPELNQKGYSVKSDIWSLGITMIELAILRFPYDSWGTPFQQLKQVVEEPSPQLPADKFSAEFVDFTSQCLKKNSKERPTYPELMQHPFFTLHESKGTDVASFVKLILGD
MAP2K7, sequence (O14733 whole entry, species assumed): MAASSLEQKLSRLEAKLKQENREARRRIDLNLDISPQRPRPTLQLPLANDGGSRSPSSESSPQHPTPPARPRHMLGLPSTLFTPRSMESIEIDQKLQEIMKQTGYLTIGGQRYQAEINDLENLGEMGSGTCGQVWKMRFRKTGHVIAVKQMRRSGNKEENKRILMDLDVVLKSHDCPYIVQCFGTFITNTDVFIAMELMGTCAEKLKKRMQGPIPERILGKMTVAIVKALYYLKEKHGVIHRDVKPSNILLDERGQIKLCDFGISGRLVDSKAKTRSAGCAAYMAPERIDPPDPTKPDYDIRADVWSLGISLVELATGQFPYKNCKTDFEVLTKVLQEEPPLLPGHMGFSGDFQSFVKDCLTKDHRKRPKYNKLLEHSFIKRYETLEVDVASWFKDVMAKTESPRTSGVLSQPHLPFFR
MAP2K2, sequence (P36507 whole entry, species assumed): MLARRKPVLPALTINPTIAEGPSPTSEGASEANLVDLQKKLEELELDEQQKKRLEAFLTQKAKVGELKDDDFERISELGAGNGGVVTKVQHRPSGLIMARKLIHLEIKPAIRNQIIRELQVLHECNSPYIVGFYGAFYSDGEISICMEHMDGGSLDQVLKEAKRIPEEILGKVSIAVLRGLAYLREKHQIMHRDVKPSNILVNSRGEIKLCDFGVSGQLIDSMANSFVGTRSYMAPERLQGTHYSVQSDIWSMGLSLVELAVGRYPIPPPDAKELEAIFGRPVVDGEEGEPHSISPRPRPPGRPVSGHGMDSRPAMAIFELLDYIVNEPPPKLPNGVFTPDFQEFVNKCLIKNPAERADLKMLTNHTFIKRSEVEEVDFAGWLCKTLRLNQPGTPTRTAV
AAK1, sequence (Q2M2I8 whole entry): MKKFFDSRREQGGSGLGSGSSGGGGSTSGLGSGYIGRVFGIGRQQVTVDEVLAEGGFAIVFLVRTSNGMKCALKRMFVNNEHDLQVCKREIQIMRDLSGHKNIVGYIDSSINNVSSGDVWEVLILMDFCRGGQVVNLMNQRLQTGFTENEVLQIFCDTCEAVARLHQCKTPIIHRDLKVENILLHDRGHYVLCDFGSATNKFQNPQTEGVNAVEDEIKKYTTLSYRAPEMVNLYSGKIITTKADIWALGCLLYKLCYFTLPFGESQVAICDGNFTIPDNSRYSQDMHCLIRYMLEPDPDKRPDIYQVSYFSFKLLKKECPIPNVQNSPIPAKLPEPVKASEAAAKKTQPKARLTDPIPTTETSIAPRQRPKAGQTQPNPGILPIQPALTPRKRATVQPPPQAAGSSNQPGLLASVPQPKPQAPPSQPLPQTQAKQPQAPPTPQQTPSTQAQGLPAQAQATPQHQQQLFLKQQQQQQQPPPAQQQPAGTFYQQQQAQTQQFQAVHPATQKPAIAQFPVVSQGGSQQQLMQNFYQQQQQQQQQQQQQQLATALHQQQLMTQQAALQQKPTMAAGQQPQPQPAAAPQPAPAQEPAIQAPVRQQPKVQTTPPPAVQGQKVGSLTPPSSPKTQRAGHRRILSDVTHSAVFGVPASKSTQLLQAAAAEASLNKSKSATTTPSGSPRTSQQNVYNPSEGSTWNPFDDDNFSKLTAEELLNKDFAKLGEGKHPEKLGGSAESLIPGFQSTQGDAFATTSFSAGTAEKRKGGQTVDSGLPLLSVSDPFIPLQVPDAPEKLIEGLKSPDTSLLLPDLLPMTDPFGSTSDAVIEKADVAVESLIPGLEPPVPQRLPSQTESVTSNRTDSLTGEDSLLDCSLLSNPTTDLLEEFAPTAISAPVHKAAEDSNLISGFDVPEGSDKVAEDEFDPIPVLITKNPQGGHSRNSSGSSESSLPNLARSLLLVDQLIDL

## C=CC(=O)Nc1ccccc1Nc1nc(Nc2ccc(N3CCN(C)CC3)cc2)ncc1Cl [SM1-71]
[1]; 0h post-washout
  BI-0h: 0.05
[1]; 6h post-washout
  BI-6h: 0.36
[2]; 0h post-washout
  BI-0h: 0.28
[2]; 6h post-washout
  BI-6h: 0.44
[3]; 0h post-washout
  BI-0h: 0.68
[3]; 6h post-washout
  BI-6h: 0.59
[4]; 0h post-washout
  BI-0h: 0.79
[4]; 6h post-washout
  BI-6h: 0.58
[5]; 0h post-washout
  BI-0h: 0.45
[5]; 6h post-washout
  BI-6h: 0.64
[6]; 0h post-washout
  BI-0h: 0.46
[6]; 6h post-washout
  BI-6h: 0.76
[7]; 0h post-washout
  BI-0h: 0.59
[7]; 6h post-washout
  BI-6h: 0.72
[8]; 0h post-washout
  BI-0h: 0.6
[8]; 6h post-washout
  BI-6h: 0.76
[9]; 0h post-washout
  BI-0h: 1.3
[9]; 6h post-washout
  BI-6h: 0.85
[10]; 0h post-washout
  BI-0h: 1.09
[10]; 6h post-washout
  BI-6h: 0.8
[11]; 0h post-washout
  BI-0h: 0.9
[11]; 6h post-washout
  BI-6h: 0.92
[12]; 0h post-washout
  BI-0h: 0.81
[12]; 6h post-washout
  BI-6h: 0.91
[13]; 0h post-washout
  BI-0h: 0.93
[13]; 6h post-washout
  BI-6h: 0.9
[14]; [24]
  BI-0h: 1.16
[14]; [25]
  BI-6h: 2.38
[14]; class from BI 0h and 6h
  Binding: Strongly Reversible (BI0h,6h greater than 1 suggesting a strong preference for reversible mode of inhibition)
[15]; [24]
  BI-0h: 1.02
[15]; [25]
  BI-6h: 1.43
[15]; class from BI 0h and 6h
  Binding: Strongly Reversible (BI0h,6h greater than 1 suggesting a strong preference for reversible mode of inhibition)
[16]; [24]
  BI-0h: 0.81
[16]; [25]
  BI-6h: 0.3
[16]; class from BI 0h and 6h
  Binding: Weakly Irreversible
[17]
  covalent adduct formation (mass shift): formed covalent adducts
[18]
  covalent adduct formation (mass shift): formed covalent adducts
[19]
  covalent adduct formation (mass shift): formed covalent adducts
[20]
  IC50: < 10 nM
[21]
  IC50: < 10 nM
[22]
  IC50: < 10 nM
[23]; 0h post-washout
  BI-0h: 0.57
[23]; 6h post-washout
  BI-6h: 0.57
